BindingDB's records for doi:10.1021/jm201131n (Academia Sinica, 2011)

Columns and labels:
[1] = target: Glutathione S-transferase P (Homo sapiens, UniProt P09211); experiment: Inhibition of human GSTP1-1 using GSH as substrate after 3 mins by spectrophotometry
[2] = target: T1, Glutathione S-transferase A2 (Homo sapiens, UniProt P09210); experiment: Inhibition of human GSTA2 using GSH as substrate after 3 mins by spectrophotometry
T1 sequence (P09210 whole entry): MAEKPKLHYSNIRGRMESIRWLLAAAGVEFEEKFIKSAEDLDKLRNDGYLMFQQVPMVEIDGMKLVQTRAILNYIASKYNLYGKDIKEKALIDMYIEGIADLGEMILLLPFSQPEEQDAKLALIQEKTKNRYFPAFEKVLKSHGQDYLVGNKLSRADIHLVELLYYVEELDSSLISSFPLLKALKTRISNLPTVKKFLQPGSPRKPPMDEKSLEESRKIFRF
Procedure, shortened: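 Human GST enzyme preincubated with inhibitor (0–200 μM) in 100 mM potassium phosphate pH 6.5 at 37 °C (GSTM1 at 32 ng). Reaction started with GSH (final 2 mM) and followed at 340 nm for 3 min. IC50 by nonlinear regression, mean ± SEM, n = 3. Percent inhibition at 100 μM is not corrected for glutathione conjugate formation.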

Sequence of Glutathione S-transferase P (P09211 whole entry): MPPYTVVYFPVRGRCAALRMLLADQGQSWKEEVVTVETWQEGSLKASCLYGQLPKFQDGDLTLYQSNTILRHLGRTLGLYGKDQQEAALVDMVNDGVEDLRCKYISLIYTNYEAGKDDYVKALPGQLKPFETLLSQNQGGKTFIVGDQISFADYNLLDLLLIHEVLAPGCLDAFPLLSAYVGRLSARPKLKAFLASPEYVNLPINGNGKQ

IC50 [1] [µM] | IC50 [2] [µM] | SMILES
> 100 | > 100 | CO[C@H]1CC(COC(C)=O)C(=O)C(=O)[C@H]1O (stereo partly specified)
 | > 100 | CO[C@]1(C)O[C@H]2[C@H](O)C(C=O)CC(=O)[C@@H]2O[C@@]1(C)OC (stereo partly specified)

Further lines, the molecule ahead of its results:

SMILES | IC50 [1] [µM] | IC50 [2] [µM]
CC(=O)OCC1CC(O)[C@H](O)C(=O)C1=O (stereo partly specified) | > 100 | > 100
CC(=O)OCC1C[C@@H](O)[C@H](O)C(=O)C1=O (stereo partly specified) | > 100 | > 100
CC(=O)OCC1C[C@H](O)[C@H](O)C(=O)C1=O (stereo partly specified) | > 100 | > 100
CO[C@@H]1CC(COC(C)=O)C(=O)C(=O)[C@H]1O (stereo partly specified) | > 100 | > 100
